In ChEMBL document CHEMBL1124352, “Oral hypoglycemic agents. Discovery and structure-activity relationships of phenacylimidazolium halides” (1989):

Columns and labels:
[1] = tested on: Mus musculus; assay: Percent blood glucose level in mice 4 hours after peroral administration of compound (100 mg/kg); type: functional
In short: (§1)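 Viable yellow obese diabetic mice, six per group, gavaged with 100 mg/kg in saline-2% Emulphor; six vehicle-gavaged controls. Tail blood taken before dosing and at 2 and 4 h. Glucose measured by glucose oxidase method on an autoanalyzer. Values expressed as percent of zero time, mean ±SE of six mice. Significance versus controls by Student's t test, p < 0.05.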

[2] = tested on: Mus musculus; assay: Percent blood glucose level in mice 2 hours after peroral administration of compound (100 mg/kg); type: functional; in short: as §1

Structure (SMILES)	Blood glucose [1]	Blood glucose [2]
Cc1cc[n+](CC(=O)c2ccccc2)cc1.[Br-]	103%	105%
Cn1cc[n+](CC(=O)c2ccc(C#N)cc2)c1.[Br-]	106%	105%
Cn1cc[n+](CC(=O)c2cccc(C(F)(F)F)c2)c1.[I-]	97%	95%
Cc1ccc(C(=O)Cn2ccc[n+]2C)cc1.[Br-]	82%	83%
Cn1cc[n+](C(C)(C)C(=O)c2ccccc2)c1.[Br-]	113%	104%
Cc1n(C)cc[n+]1CC(=O)c1ccccc1.[Cl-]	81%	90%
COc1ccc(C(=O)C[n+]2ccn(C)c2)cc1.[Br-]	77%	70%
Cn1cc[n+](CC(=O)c2ccco2)c1.[Br-]	92%	72%
COc1cccc(C(=O)Cn2ccn(C)c2=O)c1	103%	101%
COc1ccc(C(=O)C[n+]2ccn(C)c2)cc1OC.[Br-]	81%	86%
CC(=O)C[n+]1ccn(-c2ccccc2)c1.[Cl-]	109%	105%
COc1cccc(C(=O)C[n+]2ccsc2)c1.[Br-]	123%	105%
CCCn1cc[n+](CC(=O)c2ccccc2)c1.[Cl-]	79%	79%
Cn1cc[n+](CC(=O)c2ccccc2F)c1.[Br-]	99%	91%
Cc1ccc(C(=O)C[n+]2cn(C)c(-c3ccccc3)c2-c2ccccc2)cc1.[Br-]	105%	102%
Cn1cc[n+](CC(=O)c2ccc(C(N)=O)cc2)c1.[Br-]	95%	100%
Cc1ccc(C(=O)C[n+]2ccncc2)cc1.[Br-]	112%	122%
Cc1ccc(C(=O)C[n+]2cc3ccccc3cn2)cc1.[Br-]	108%	115%
CCOc1cccc(C(=O)C[n+]2ccn(C)c2)c1.[Br-]	64%	63%
COc1cccc(C(=O)C[n+]2ccn(C(C)C)c2)c1.[Br-]	83%	79%

Structure (SMILES)	Blood glucose [1]	Blood glucose [2]
C[n+]1ccn(CC(=O)c2ccccc2)c1.[Br-]	71%	74%
COc1cccc(C(=O)C[N+]2=CN(C)CC2)c1.[Br-]	97%	81%
Cn1cc[n+](C(C(=O)c2ccccc2)c2ccccc2)c1.[Cl-] (stereo not drawn)	83%	94%
Br.O=C(Cn1ccnc1)c1ccccc1	90%	103%
Cc1ccc(C(=O)C[n+]2ccn(C)c2)cc1.[Br-]	53%	57%
COc1cc(OC)cc(C(=O)C[n+]2ccoc2)c1.[Br-]	97%	95%
Cc1ccccc1C(=O)C[n+]1ccn(C)c1.[Br-]	87%	80%
Cn1cc[n+](CC(=O)c2cccc3ccccc23)c1.[Br-]	110%	90%
CC(=O)Nc1cccc(C(=O)C[n+]2ccn(C)c2)c1.[Br-]	109%	100%
Cc1ccc(C(=O)C[n+]2ccn(C)c2)c(C)c1.[Br-]	79%	62%
Cn1cc[n+](CC(=O)c2ccc3ccccc3c2)c1.[Br-]	99%	89%
Cn1cc[n+](CC(=O)c2ccc(-c3ccccc3)cc2)c1.[Br-]	103%	103%
Cc1cc(C)c(C(=O)C[n+]2ccn(C)c2)c(C)c1.[Br-]	97%	94%
COc1cccc(C(O)C[n+]2ccn(C)c2)c1.[I-] (stereo not drawn)	103%	106%
CO/N=C(/C[n+]1ccn(C)c1)c1ccc(C)cc1.[I-]	81%	86%
COC(=O)Cn1cc[n+](CC(=O)c2ccccc2)c1.[Br-]	84%	89%
Cn1cc[n+](CC(=O)c2cccc(Cl)c2)c1.[Br-]	112%	107%
Cn1cc[n+](CC(=O)c2ccc(Cl)cc2)c1.[Br-]	93%	94%
COc1cccc(C(=O)C[n+]2ccn(C)c2SC(C)C)c1.[Br-]	121%	101%
CC(C(=O)c1ccccc1)[n+]1ccn(C)c1.[Br-] (stereo not drawn)	61%	70%

Structure (SMILES)	Blood glucose [1]	Blood glucose [2]
COc1cccc(C(=O)C[n+]2ccn(C)c2)c1OC.[Br-]	88%	83%
COc1cc(OC)cc(C(=O)C[n+]2ccn(C)c2)c1.[Br-]	69%	83%
Cc1cccc(C(=O)C[n+]2ccn(C)c2)c1.[Br-]	73%	78%
Cc1ccc(C(=O)C[n+]2ccccn2)cc1.[Br-]	111%	105%
COc1cccc(C(=O)Cn2ccnc2)c1	121%	110%
Cn1cc[n+](CC(=O)c2ccc(O)c(O)c2)c1.[Cl-]	107%	108%
Cn1cc[n+](CC(=O)c2ccc(Cl)c(Cl)c2)c1.[Br-]	79%	94%
COc1ccccc1C(=O)C[n+]1ccn(C)c1.[Br-]	97%	90%
COc1cccc(C(=O)C[n+]2ccn(C)c2)c1.[Br-]	72%	58%
Cc1ccc(S(=O)(=O)[O-])cc1.Cn1cc[n+](CC(=O)c2cccc(O)c2)c1	87%	93%
CCCOc1cccc(C(=O)C[n+]2ccn(C)c2)c1.[Br-]	72%	63%
Cc1ccc(C(=O)C[n+]2ccn(C)c2)cc1C.[Br-]	95%	83%
COc1cccc(C(=O)Cn2ccn(C)c2=S)c1	80%	99%
COc1cccc(C(=O)C[n+]2ccn(-c3ccccc3)c2)c1.[Br-]	91%	96%
COc1cccc(C(=O)CC[n+]2ccn(C)c2)c1.[I-]	94%	91%
Cc1ccc(C(=O)C[n+]2csc3ccccc32)cc1.[Br-]	108%	106%
CCOc1ccc(C(=O)C[n+]2ccn(C)c2)cc1.[Br-]	104%	103%
CCc1ccc(C(=O)C[n+]2ccn(C)c2)cc1.[Br-]	88%	77%
COc1ccc(OC)c(C(=O)C[n+]2ccn(C)c2)c1.[Br-]	86%	78%
